Laboratory results reported in ChEMBL document CHEMBL3860061, “A Novel Parkinson's Disease Drug Candidate with Potent Anti-neuroinflammatory Effects through the Src Signaling Pathway” (J Med Chem, 2016).
The source made the active and inactive calls. The rule behind the calls is not given here.

What was measured:
[1] = molecular target: Voltage-gated inwardly rectifying potassium channel KCNH2 (Homo sapiens, UniProt Q12809); test: Inhibition of human ERG by whole cell voltage clamp assay
Summary of the method: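 Whole-cell voltage clamp. Internal solution: KCl 130 mM, MgCl2 1 mM, EGTA 5 mM, ATP-Mg 5 mM, HEPES 10 mM, pH 7.2. Bath: NaCl 137, CaCl2 1.8, KCl 4, MgCl2 1, glucose 5, HEPES 10 mM, pH 7.4. From a holding potential of −70 mV, 2-s steps to 50 mV in 10 mV increments every 15 s; tail current recorded on a 2-s step from +50 to −40 mV.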

[2] = molecular target: Proto-oncogene tyrosine-protein kinase Src (Mus musculus) (UniProt P05480); test: Inhibition of Src signaling pathway in mouse BV2 cells assessed as suppression of LPS-induced NO release at 0.1 to 100 uM preincubated for 1 hr followed by LPS addition measured after 24 hrs relative to control by Griess assay; format: cell-based; settings: BV-2
Summary of the method: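 BV-2 cells in DMEM/10% FBS, plated at 5×10^3 per well. After 24 h, treated at 100, 50, 10, 5, 1 and 0.1 µM; 1 h later LPS 300 ng/mL added. After another 24 h, nitrite in the medium measured by Griess assay.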

[3] = tested on: Mus musculus; test: Antineuro-inflammatrory activity in alpha-syn A53T transgenic B6C3H mouse assessed as decrease in IL-1beta level in midbrain at 10 to 20 mg/kg dosed once daily for 12 consecutive weeks by ELISA; format: functional, organism-based
Summary of the method: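 Male B6;C3H mice expressing mutant α-syn (A53T), from 4 months old, given agent (5, 10, 20 mg/kg) or L-DOPA 20 mg/kg in 0.5% CMC-Na once daily for 12 weeks. Wild-type controls received vehicle. Midbrain homogenised in non-denaturing lysis buffer with protease inhibitor; IL-1β or TNF-α measured by ELISA, n = 6, mean ± SD.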

[4] = tested on: Mus musculus; test: (§1) Neuroprotective activity in MPTP-induced subacute C57/BL mouse Parkinson's disease model assessed as improvement in motor behavior at 5 to 20 mg/kg […] dosed 30 mins prior to each MPTP injection for 5 days and administered continously for 7 days post last MPTP dose by pole test; format: functional, organism-based
Summary of the method: (§2)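 Sub-acute MPTP model (30 mg/kg i.p. × 5 days) in male C57/BL mice. Agent (5–20 mg/kg) or L-DOPA 20 mg/kg given 30 min before each injection and for 7 days after. Rotarod at 14 rpm, up to 120 s, fall latency over three trials 1 h apart. Pole test: 50 cm pole, descent scored 1–5, two trials 1 h apart, pre-trained. n = 15.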

[5] = tested on: Mus musculus; test: Neuroprotective activity in MPTP/probenecid-induced chronic C57/BL mouse Parkinson's disease model assessed as reversal of decline of TH-positive neuron levels in substantia nigra at 10 to 20 mg/kg dosed once daily for 7 weeks post 10 doses of MPTP/probenecid for 5 weeks measured after last MPTP/probenecid dose by 3,3'-diaminobenzidine staining based light microscopic analysis; format: functional, organism-based
Summary of the method: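 Male C57/BL mice (22–25 g) received 10 doses of MPTP hydrochloride (25 mg/kg in saline, s.c.) plus probenecid (250 mg/kg in DMSO, i.p.) over 5 weeks. Only mice showing rotarod dysfunction afterwards were used, randomized, and dosed daily for 7 weeks with test agent in 0.5% CMC-Na. Fixed brains were cut at 40 µm; nigral coronal sections were stained with anti-TH, developed with DAB/peroxide, and positive cells counted blind.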

[6] = tested on: Mus musculus; test: In vivo inhibition of Src in MPTP/probenecid-induced chronic C57/BL mouse Parkinson's disease model assessed as effect on Akt expression level in midbrain at 5 to 20 mg/kg dosed once daily for 7 weeks post 10 doses of MPTP/probenecid for 5 weeks by iTRAQ-labelled 2D-LC/MS/MS analysis; format: functional, organism-based
[7] = tested on: Mus musculus; test: Neuroprotective activity in alpha-syn A53T transgenic B6C3H mouse assessed as improvement in motor behavior at 5 to 20 mg/kg dosed once daily for 12 consecutive weeks by rotarod test; format: functional, organism-based
Summary of the method: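 Male B6;C3H mice overexpressing mutant alpha-syn (A53T), housed on a 12-h light/dark cycle at 24 °C and 60% humidity, were acclimatised for 1 week. Daily dosing ran 12 consecutive weeks from 4 months of age. Wild-type mice received 0.5% CMC-Na, and L-DOPA 20 mg/kg was the reference. Rotarod ran at 14 rpm for up to 120 s, recording latency to first fall. Each mouse had three trials with 1 h rest between them. n = 15; mean ± SD.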

[8] = tested on: Mus musculus; test: Nephrotoxicity in ICR mouse at 250 to 1000 mg/kg administered through oral gavage for 14 consecutive days; format: toxicity, organism-based; settings: in vivo
Summary of the method: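 Mice dosed by oral gavage at 250, 500 and 1000 mg/kg for 14 consecutive days. General condition monitored throughout; liver and kidney clinical chemistry assessed.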

[9] = molecular target: Proto-oncogene tyrosine-protein kinase Src (Rattus norvegicus) (UniProt Q9WUD9); test: Inhibition of LPS-induced Src phosphorylation at Tyr-416 residue in Sprague-Dawley rat primary microglia cells at 10 uM preincubated for 1 hr followed by LPS stimulation measured after 3 hrs by Western blot analysis
Summary of the method: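 Primary microglia from 1-day-old Sprague-Dawley rat brains, grown to confluence 12–14 days, shaken off astroglia (>98% pure). Agent at 10 µM added 1 h before LPS 100 ng/mL. Phosphorylated Src, Akt and PTEN measured 3 h later by Western blot, n = 4.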

[10] = tested on: Mus musculus; test: as §1, with “rotarod” for “pole”; format: functional, organism-based; summary of the method: as §2
[11] = tested on: Mus musculus; test: Increase in dopamine level in striatum of MPTP-induced subacute C57/BL mouse Parkinson's disease model at 10 to 20 mg/kg […] dosed 30 mins prior to each MPTP injection for 5 days and administered continously for 7 days post last MPTP dose by HPLC analysis; format: functional, organism-based
Summary of the method: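 Sub-acute model: male C57/BL mice given MPTP·HCl 30 mg/kg i.p. for 5 days. Agent (5–20 mg/kg) or L-DOPA 20 mg/kg in 0.5% CMC-Na dosed 30 min before each injection, then for 7 more days. Striatum sonicated in 0.6 N perchloric acid, centrifuged, phosphate/citrate/EDTA solution added, recentrifuged; dopamine by HPLC, n = 8.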

[12] = tested on: Mus musculus; test: Neuroprotective activity in MPTP/probenecid-induced chronic C57/BL mouse Parkinson's disease model assessed as improvement in motor behavior at 5 to 20 mg/kg dosed once daily for 7 weeks post 10 doses of MPTP/probenecid for 5 weeks measured after last MPTP/probenecid dose by rotarod test; format: functional, organism-based
Summary of the method: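 Chronic MPTP/probenecid model (10 doses over 5 weeks), then agent (5–20 mg/kg) or L-DOPA 20 mg/kg daily for 7 weeks. Rotarod at 14 rpm, up to 120 s, fall latency from three trials 1 h apart. Pole test: gauze-wrapped 50 cm pole, descent scored 1–5, two trials 1 h apart after pre-training. n = 15.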

Voltage-gated inwardly rectifying potassium channel KCNH2, sequence (Q12809 whole entry): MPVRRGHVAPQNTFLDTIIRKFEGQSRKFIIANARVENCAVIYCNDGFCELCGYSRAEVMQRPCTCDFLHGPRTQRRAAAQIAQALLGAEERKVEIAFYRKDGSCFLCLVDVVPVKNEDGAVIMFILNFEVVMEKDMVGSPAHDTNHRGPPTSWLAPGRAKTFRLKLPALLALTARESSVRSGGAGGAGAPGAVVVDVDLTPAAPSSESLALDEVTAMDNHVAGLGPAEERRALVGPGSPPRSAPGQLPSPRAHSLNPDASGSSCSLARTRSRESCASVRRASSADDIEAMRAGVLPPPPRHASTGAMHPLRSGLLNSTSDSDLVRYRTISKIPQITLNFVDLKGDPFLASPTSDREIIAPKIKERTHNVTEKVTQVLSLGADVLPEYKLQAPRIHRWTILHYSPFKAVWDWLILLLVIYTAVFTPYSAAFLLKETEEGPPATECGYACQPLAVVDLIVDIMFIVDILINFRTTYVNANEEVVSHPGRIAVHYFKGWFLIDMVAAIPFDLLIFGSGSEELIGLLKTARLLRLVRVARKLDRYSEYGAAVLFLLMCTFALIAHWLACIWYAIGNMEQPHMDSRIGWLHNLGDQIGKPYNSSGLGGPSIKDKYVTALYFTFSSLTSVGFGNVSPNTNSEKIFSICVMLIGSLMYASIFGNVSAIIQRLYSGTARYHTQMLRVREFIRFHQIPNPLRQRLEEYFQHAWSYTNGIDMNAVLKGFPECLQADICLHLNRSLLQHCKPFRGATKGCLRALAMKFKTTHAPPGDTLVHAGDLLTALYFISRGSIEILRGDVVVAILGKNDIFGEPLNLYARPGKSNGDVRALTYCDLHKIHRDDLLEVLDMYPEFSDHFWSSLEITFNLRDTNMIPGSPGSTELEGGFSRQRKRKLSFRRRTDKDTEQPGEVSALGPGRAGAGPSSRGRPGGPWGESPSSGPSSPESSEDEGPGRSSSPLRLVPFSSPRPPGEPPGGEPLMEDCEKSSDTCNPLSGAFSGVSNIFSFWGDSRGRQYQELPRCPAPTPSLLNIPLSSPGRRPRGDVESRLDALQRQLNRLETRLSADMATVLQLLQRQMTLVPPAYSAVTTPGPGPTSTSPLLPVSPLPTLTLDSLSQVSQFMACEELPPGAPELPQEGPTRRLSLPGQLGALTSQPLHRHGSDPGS
Proto-oncogene tyrosine-protein kinase Src (Rattus norvegicus), sequence (Q9WUD9 2-536 limits assumed): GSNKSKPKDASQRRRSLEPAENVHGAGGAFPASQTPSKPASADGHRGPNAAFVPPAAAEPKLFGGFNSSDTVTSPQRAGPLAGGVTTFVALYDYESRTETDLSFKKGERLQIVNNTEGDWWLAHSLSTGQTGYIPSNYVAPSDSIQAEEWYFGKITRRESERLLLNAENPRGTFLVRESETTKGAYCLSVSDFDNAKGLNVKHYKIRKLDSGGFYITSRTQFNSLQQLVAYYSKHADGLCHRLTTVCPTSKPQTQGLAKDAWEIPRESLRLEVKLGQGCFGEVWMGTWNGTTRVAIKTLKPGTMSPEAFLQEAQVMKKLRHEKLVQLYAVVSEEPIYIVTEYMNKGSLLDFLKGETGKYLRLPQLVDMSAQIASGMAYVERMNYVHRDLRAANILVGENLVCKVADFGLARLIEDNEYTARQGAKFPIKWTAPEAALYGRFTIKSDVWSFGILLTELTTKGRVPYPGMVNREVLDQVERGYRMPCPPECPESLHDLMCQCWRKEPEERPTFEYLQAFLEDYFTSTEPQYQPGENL
Proto-oncogene tyrosine-protein kinase Src (Mus musculus), sequence (P05480 2-535 limits assumed): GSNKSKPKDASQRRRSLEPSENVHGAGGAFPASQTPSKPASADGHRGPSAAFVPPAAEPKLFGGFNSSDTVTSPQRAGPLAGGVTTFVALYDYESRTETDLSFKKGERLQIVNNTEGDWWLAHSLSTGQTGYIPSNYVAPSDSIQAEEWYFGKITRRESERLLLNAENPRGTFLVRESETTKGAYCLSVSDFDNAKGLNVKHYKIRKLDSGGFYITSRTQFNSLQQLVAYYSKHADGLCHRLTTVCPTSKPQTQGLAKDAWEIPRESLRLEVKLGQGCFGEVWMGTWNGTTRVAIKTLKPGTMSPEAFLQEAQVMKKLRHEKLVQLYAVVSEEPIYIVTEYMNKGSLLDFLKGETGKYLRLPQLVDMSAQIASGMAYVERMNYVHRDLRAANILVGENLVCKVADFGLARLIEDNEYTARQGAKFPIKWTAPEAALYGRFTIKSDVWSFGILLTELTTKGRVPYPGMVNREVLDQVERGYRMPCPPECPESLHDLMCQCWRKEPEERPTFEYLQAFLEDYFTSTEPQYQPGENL

COc1cc(OC)c(CN[C@@H](CO)C(=O)O)c(OC)c1 was tested. Which “inhibition (INH)” value [1] did it give?
The value was “Active”.

What about the inhibition [2] of the same molecule?
The inhibition was “Active”.

And the Activity [3]?
Its Activity is “Active”.

What about the Activity [4] of the same molecule?
Its Activity is “Active”.

What about the Activity [5] of the same molecule?
Its Activity is “Active”.

What about the inhibition [6] of the same molecule?
The inhibition was “Active”.

And the Activity [7]?
Its Activity is “Active”.

And the Activity [8]?
Its Activity is “Non-Toxic”.

What about the inhibition [9] of the same molecule?
Its inhibition is “Active”.

And the Activity [10]?
The Activity was “Active”.

And the Activity [11]?
Its Activity is “Active”.

And the Activity [12]?
The Activity was “Active”.
